Experimental findings from ChEMBL document CHEMBL1151213, “Yucca schidigera bark: phenolic constituents and antioxidant activity” (J Nat Prod, 2004) are described below.

Holding throughout (format): functional
Assay [1] is described as follows: Antioxidant activity against ABTS radical assessed as TEAC units. The gist of the method:
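ABTS radical cation solution diluted in PBS pH 7.4 to A734 0.70, equilibrated at 30 °C. Samples in methanol at 0.3, 0.5, 1, 1.5 and 2 mM; reaction started by adding diluted ABTS to sample. Percent inhibition of A734 versus methanol blank plotted against concentration, in triplicate. Value is Trolox concentration with the same capacity as 1 mM sample.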

Assay [2] can be described thus: Antioxidant activity against beta-carotene and linoleic acid assessed as inhibition of bleaching of beta-carotene at 60 mins by autooxidation assay. Details: concentration or dose not given beside the values. Summed up: (§1)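 Heat-induced oxidation of an aqueous emulsion of β-carotene, linoleic acid and Tween 20, held at 50 °C for 3 h. β-Carotene bleaching was followed by A470 at intervals. AA = [1 − (A0 − At)/(A00 − A0t)] × 100, taking absorbances with and without test sample at start and at time t. Run in triplicate; BHT served as positive control.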

Assay [3] can be described thus: Antioxidant activity against beta-carotene and linoleic acid assessed as inhibition of bleaching of beta-carotene at 120 mins by autooxidation assay. Details: concentration or dose not given beside the values. The gist of the method: as §1

Take `O=C1Oc2cc(O)c3c(c2[C@]12c1c(O)cc(O)cc1O[C@@H]2c1ccc(O)cc1)O[C@H](c1ccc(O)cc1)[C@H](O)C3`: the results for the Activity in assay [1], in assay [2] and in assay [3] were 1.79 mM, 24.4% and 51%, respectively.
In the same order, the values of `COc1c(O)cc(/C=C/c2cc(O)cc3c2[C@@]2(C(=O)O3)c3c(O)cc(O)cc3O[C@@H]2c2ccc(O)cc2)cc1O` are 1.6 mM, 59.5% and 71.7%.
In the same order, the values of `COc1c(O)cc(/C=C/c2cc(O)cc(O)c2)cc1O` are 2.25 mM, 3.1% and 2.9%.
For `O=C1Oc2cc(O)cc(/C=C/c3ccc(O)cc3)c2[C@]12c1c(O)cc(O)cc1O[C@@H]2c1ccc(O)cc1`, the Activity in assay [1] was found to be 1.09 mM; in assay [2], 76.3%; in assay [3], 72.1%.
In the same order, the values of `Oc1ccc(/C=C/c2cc(O)cc(O)c2)cc1` are 1.9 mM, 24.9% and 45.9%.
In the same order, the values of `O=C1[C@@H](c2ccc(O)cc2)Oc2cc(O)cc(O)c2[C@@]12c1c(O)cc(O)cc1[C@H](O)[C@H]2c1ccc(O)cc1` are 1.04 mM, 40.6% and 43.4%.
On to `O=c1c(O)c(-c2ccc(O)c(O)c2)oc2cc(O)cc(O)c12`, for which the Activity in assay [1] was 2.6 mM.
`COc1c(O)cc(/C=C/c2cc(O)cc(O)c2)c2c1OC(=O)[C@@]21c2c(O)cc(O)cc2O[C@@H]1c1ccc(O)cc1`: the Activity in assay [1] stood at 1.85 mM; in assay [2] it was 74.3%; in assay [3] it was 79.3%.
With `O=C1Oc2cc(O)cc(/C=C/c3ccc(O)cc3)c2[C@@]12c1c(O)cc(O)cc1O[C@@H]2c1ccc(O)cc1`, the Activity in assay [1] was 0.96 mM; in assay [2], 52.6%; in assay [3], 72.1%.
In general, inhibition refers to the drop in the measured response relative to a control, in per cent. For the molecule `COc1c(O)cc(/C=C/c2cc(O)cc3c2[C@]2(C(=O)O3)c3c(O)cc(O)cc3O[C@@H]2c2ccc(O)cc2)cc1O`, the Activity in assay [1] was 1.42 mM; in assay [3] it was 66.2%. The inhibition in assay [2] stood at 66.4%.
